Compound activity: PubChem BioAssay, several laboratories
ALR H2O2 inh = inhibitors of human ALR sulfhydryl oxidase, primary screen, biochemical, H2O2 detection, HRP-luminol luminescence, single point | inhibition, % (concentration not given with the values) | AID 485317, 2010 | purified ALR, DTT oxidation | 290,000 compounds, 3.8% hits;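 active means mean replicate inhibition above about 79%, with every replicate also reaching it, limit read from the data; inconclusive means only one of the two criteria met; inactive means mean below limit and not every replicate reaching it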
Target sequence (P55789 whole entry, looked up): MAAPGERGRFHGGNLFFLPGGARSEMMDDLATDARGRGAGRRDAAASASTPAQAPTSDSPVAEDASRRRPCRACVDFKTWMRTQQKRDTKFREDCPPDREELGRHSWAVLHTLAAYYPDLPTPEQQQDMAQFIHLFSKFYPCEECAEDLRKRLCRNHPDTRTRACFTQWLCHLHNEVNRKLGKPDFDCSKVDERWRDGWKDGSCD
core dimer inh = inhibitors of HCV core protein dimerization, primary screen, biochemical, TR-FRET, high-throughput; AID 1899, 2009; TR-FRET GST/Flag-core106 dimerization, 1536-well; 300,000 compounds, 0.33% hits; inhibition, % at 5 µM;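 active means inhibition above the mean of all tested compounds plus 3 SD, set per screening campaign, cut at about 45% in these data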
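System: GST-tagged and Flag-tagged HCV core protein residues 1-106 / Input: core106 proteins, GST 13.5 nM and Flag 17 nM / Buffer or medium: KF-containing HEPES buffer, pH 7.45, DTT, CHAPS, BSA / Probe or stimulus: Eu-anti-GST and XL665-anti-Flag labelled anti-tag antibodies / Schedule: 4 h, 22.5 °C incubation / Technique: TR-FRET 671 and 617 nm emission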
PHOSPHO1 inh = PubChem AID 1565; Phosphoethanolamine/phosphocholine phosphatase (Homo sapiens), Q8TCT1; recombinant PHOSPHO1, absorbance phosphatase assay; inhibition, % at 13.3 µM; 290,000 compounds, 1.1% hits; in the data active means inhibition above about 60%
Target sequence (Q8TCT1 whole entry, looked up): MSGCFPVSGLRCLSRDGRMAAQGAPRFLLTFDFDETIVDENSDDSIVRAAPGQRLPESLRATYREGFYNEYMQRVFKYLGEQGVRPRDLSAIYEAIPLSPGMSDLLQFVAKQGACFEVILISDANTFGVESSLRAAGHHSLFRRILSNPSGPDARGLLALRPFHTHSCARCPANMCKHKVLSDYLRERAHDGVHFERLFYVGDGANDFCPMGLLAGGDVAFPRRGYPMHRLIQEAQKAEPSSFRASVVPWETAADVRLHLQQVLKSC
AI-2 QS modul = Vibrio harveyi AI-2 quorum sensing modulators, primary screen, JMH597 strain, luminescence/OD600 ratio; Vibrio harveyi JMH597 AI-2 luminescence/OD600 ratio, 9 h; hits give low values; strain lacks LuxN and CqsS sensors; 0 = neutral-control median; activity change, % at 7.5 µM; 300,000 compounds, 0.4% hits; in the data active means activity change below about -75%, passing the limit was not always enough; inconclusive means no clear call, values can overlap the other calls;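 further: luminescence divided by OD600 gain over 9 h not by final OD600 alone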
HSF1 inh = HSF1 inhibitors in luciferase reporter cells, primary screen, cell-based, NIH3T3, luminescence. NIH3T3-HGL HSE-luciferase, MG132-induced, luminescence 8 h; hits give low values. activity change, negative = inhibition, % at 7.5 µM (by protocol). 300,000 compounds, 0.77% hits. AID 2098, 2009;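 active means more than half of replicate wells show activity change below -50%, luminescence cut by over half; inconclusive means some wells, but at most half, below -50%; inactive means no replicate well below -50%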;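 further: luciferase reports HSF-1 transcriptional activity via heat shock element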
HSF-1 act = HSF-1 activators, primary screen, NIH3T3-HGL cells, MG132 stress, luminescence, single point; NIH3T3-HGL HSF-1 luciferase reporter, 8 h; 100% = twice DMSO control signal; activation, % at 9 µM; 300,000 compounds, 1.7% hits;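 active means mean replicate activation of at least 50% with a set share of replicates each reaching 50%; inconclusive means only one of those two conditions met; inactive means mean below 50% and too few replicates reaching it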
JMH597 growth = Vibrio harveyi growth inhibition, confirmation, counter-screen for AI-2 quorum sensing project, JMH597 strain, OD600 absorbance; shares compounds with AI-2 QS modul; 9 h; lacks LuxN and CqsS sensors; growth inhibition, % at 7.5 µM; 750 compounds, 1% hits; AID 2726, 2010;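 active means every replicate shows growth inhibition above 50%; inconclusive means at least half, but not all, replicates pass that cutoff; inactive means fewer than half of replicates pass it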
BB721 const-QS lum = luminescence inhibition in constitutive-on V. harveyi, confirmation, counter-screen for LuxS inhibitor project, strain BB721, luminescence readout; shares compounds with AI-2 QS modul; inhibition, % at 7.5 µM; Vibrio harveyi BB721 luminescence, 9 h; 750 compounds, 95% hits;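 active means inhibition above about 80% in every replicate, not just on average, limit read from the data; inconclusive means at least half of replicates past the limit, but not all; inactive means fewer than half of replicates past the limit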
BB721 growth rt = growth inhibition of V. harveyi BB721, confirmation, cytotoxicity control for AI-2 quorum sensing inhibitors, strain BB721, absorbance OD600. shares compounds with AI-2 QS modul. Vibrio harveyi BB721 growth, 9 h. growth inhibition, % at 7.5 µM. 750 compounds, 3% hits. AID 2728, 2010;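 active means every replicate shows growth inhibition above 50%; inconclusive means at least half but not all replicates above 50% inhibition; inactive means under half of replicates above 50% inhibition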
AI-2 QS JMH597 = Vibrio harveyi AI-2 signaling luminescence modulation – JMH597 strain, confirmation. shares compounds with AI-2 QS modul. Vibrio harveyi JMH597 AI-2 quorum sensing luminescence, 9 h; luxN and CqsS knockout, AI-2 only. inhibition, % at 7.5 µM. 750 compounds, 97% hits;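 active means every replicate shows more than 75% inhibition of signal versus neutral control wells; inconclusive means half to three quarters of replicates exceed 75% inhibition; inactive means fewer than half of replicates exceed 75% inhibition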
Of the large screens only hits and unclear results are named; the others gave an inactive call (follow-up assays come after a bar, where shown). In the library only some 6.8% were active in any assay of this set; here they are far more common.

COc1ccccc1CNC(=O)c1ccc(S(=O)(=O)N(C)C)cc1	AI-2 QS modul -80 | JMH597 growth inactive | BB721 const-QS lum 84 | BB721 growth rt inactive | AI-2 QS JMH597 90
CCCn1c(=S)[nH]c2cc(C(=O)N3CCc4ccccc43)ccc2c1=O	AI-2 QS modul inconclusive | JMH597 growth inactive | BB721 const-QS lum 85 | BB721 growth rt inactive | AI-2 QS JMH597 89
CCCCCC(=O)NC(=S)Nc1cccc(C(C)=O)c1	AI-2 QS modul -95 | JMH597 growth inactive | BB721 const-QS lum 95 | BB721 growth rt inactive | AI-2 QS JMH597 96
COc1ccc(CC(=O)O/N=C(\N)c2ccccn2)cc1	AI-2 QS modul inconclusive | JMH597 growth inactive | BB721 const-QS lum 84 | BB721 growth rt inactive | AI-2 QS JMH597 88
O=C(Nc1ccc(Nc2ccccc2)cc1)c1ccccc1F	ALR H2O2 inh 99, AI-2 QS modul -86 | JMH597 growth inactive | BB721 const-QS lum 94 | BB721 growth rt inactive | AI-2 QS JMH597 94
CC1CCN(C(=O)c2cc(-c3ccccc3O)on2)CC1	AI-2 QS modul -84 | JMH597 growth inactive | BB721 const-QS lum 95 | BB721 growth rt inactive | AI-2 QS JMH597 96
COc1cccc(CNC(=O)CCS(=O)(=O)c2ccc3c(c2)CC(C)N3C(=O)C2CC2)c1 (configuration not stated)	none
Cc1ccc(Cn2cccc(NC(=O)CCC3CCCC3)c2=O)cc1	none
COc1ccc(CNC(=O)CN(C(=O)c2csnn2)c2cccc3ccccc23)cc1	none (no result: AI-2 QS modul)
CCCCCCOc1ccc(N2C(=O)CC(SCCN)C2=O)cc1 (configuration not stated)	AI-2 QS modul -85 | JMH597 growth inactive | BB721 const-QS lum 88 | BB721 growth rt inactive | AI-2 QS JMH597 96
COc1ccc(OC)c(NC(=O)C2CCCNC2=O)c1 (configuration not stated)	none (no result: HSF1 inh, HSF-1 act)
Cc1ccc(-c2csc(C(C#N)=C3CCCC3)n2)cc1	none (no result: HSF1 inh, HSF-1 act)
NC(=S)Nc1cc(Cl)cc(Cl)c1	AI-2 QS modul -82 (no result: ALR H2O2 inh) | JMH597 growth inactive | BB721 const-QS lum inactive | BB721 growth rt inactive | AI-2 QS JMH597 inconclusive
CCOC(=O)C1CCN(CCCSc2ccccc2)CC1	none (no result: ALR H2O2 inh, PHOSPHO1 inh)
Cc1cccc(NC(=O)COC(=O)c2cc(C)oc2C)c1	AI-2 QS modul -88 | JMH597 growth inactive | BB721 const-QS lum 95 | BB721 growth rt inactive | AI-2 QS JMH597 97
N#Cc1nc(-c2cccs2)oc1NCc1ccc(Cl)cc1	AI-2 QS modul -87, HSF-1 act 63 | JMH597 growth 93 | BB721 const-QS lum 92 | BB721 growth rt 102 | AI-2 QS JMH597 96
CC(=O)NC12CC3CC(C1)CC(C(=O)Oc1ccc(N(C)S(=O)(=O)c4cc(C)ccc4C)cc1)(C3)C2	none (no result: PHOSPHO1 inh)
Oc1cnn(-c2ccccc2)c1	none (no result: ALR H2O2 inh)
Cc1c(Cl)ccc2sc(NC(=O)C3CC3)nc12	none
Cc1ccc(COC(=O)c2ccc3ccccc3n2)cc1	AI-2 QS modul -91 | JMH597 growth inactive | BB721 const-QS lum 98 | BB721 growth rt inactive | AI-2 QS JMH597 99
Cc1cccc(NC(=S)NNC(=O)c2cccc([N+](=O)[O-])c2)c1	none
O=C(Nc1ccc(S(=O)(=O)N2CCCC2)cc1)C1COc2ccccc2O1 (configuration not stated)	AI-2 QS modul inconclusive (no result: ALR H2O2 inh) | JMH597 growth inactive | BB721 const-QS lum 93 | BB721 growth rt inactive | AI-2 QS JMH597 99
COc1ccc(NC(=O)CSCc2cc(=O)n3ccsc3n2)cc1	none
COc1ccc(CC(=O)Nc2ccc(S(=O)(=O)NCC3CCCO3)cc2)cc1 (configuration not stated)	AI-2 QS modul -93 (no result: ALR H2O2 inh) | JMH597 growth inactive | BB721 const-QS lum 99 | BB721 growth rt inactive | AI-2 QS JMH597 100
CCOC(=O)CC(=O)NC1(Cc2ccc(O)cc2)CCCCC1	none
COc1ccc2nc3sc(C(=O)N4CCN(C)CC4)cc3cc2c1	AI-2 QS modul -86 | JMH597 growth inactive | BB721 const-QS lum 89 | BB721 growth rt inactive | AI-2 QS JMH597 93
CCOc1ccc(-c2nc(CCl)cs2)cc1	none (no result: ALR H2O2 inh)
O=C(Nc1ccnn1C1CCN(Cc2ccn[nH]2)CC1)c1ccccc1	none
CSCCC1NC(=O)N(CC(=O)Nc2ccc(-c3ccccc3)cc2)C1=O (configuration not stated)	AI-2 QS modul -83 | JMH597 growth inactive | BB721 const-QS lum 85 | BB721 growth rt inactive | AI-2 QS JMH597 91
CCOC(=O)C1CCN(C(=O)COc2ccc(S(=O)(=O)N3CCOCC3)cc2C)CC1	none
O=C(NCCc1c[nH]c2ccccc12)c1ccc(F)cc1F	AI-2 QS modul -82 (no result: ALR H2O2 inh) | JMH597 growth inactive | BB721 const-QS lum 95 | BB721 growth rt inactive | AI-2 QS JMH597 97
CCN(CC)S(=O)(=O)c1ccc(NC(=O)Cn2c(=O)sc3ccccc32)cc1	AI-2 QS modul -82 (no result: ALR H2O2 inh) | JMH597 growth inactive | BB721 const-QS lum 91 | BB721 growth rt inactive | AI-2 QS JMH597 94
Cc1ccc(C(=O)Nc2cccc3cccnc23)cc1C	none
O=C(CCCn1nnc(-c2cccnc2)n1)c1ccc(F)cc1	AI-2 QS modul -80 | JMH597 growth inactive | BB721 const-QS lum 92 | BB721 growth rt inactive | AI-2 QS JMH597 95
